Assay results reported in ChEMBL document CHEMBL1154872, “Design, synthesis, and biological evaluation of novel pyrimidine derivatives as CDK2 inhibitors” (Eur J Med Chem, 2010).

Assays:
[1] = test system: A-431; assay: Growth inhibition of human A431 cells after 2 days by sulforhodamine B assay; type: functional; settings: A-431, 48 h
How it was run: (§1)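 Cells kept in RPMI 1640 with 10% FBS at 37 °C, 5% CO2; 1000 cells/well plated, compounds added next day at various concentrations, 2 days exposure. Fixed with 4% formalin 30 min, stained 0.1% SRB 30 min, acetic acid washes, dye eluted in 0.1 M Tris-HCl pH 8.0, A520 read. Triplicate, averaged; time-zero absorbance = 0%, untreated 2-day growth = 100%.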

[2] = molecular target: Epidermal growth factor receptor (Homo sapiens, UniProt P00533); assay: Inhibition of EGFR
[3] = test system: HCT-116; assay: Growth inhibition of human HCT116 cells after 2 days by sulforhodamine B assay; type: functional; settings: HCT-116, 48 h; how it was run: as §1
[4] = molecular target: Cyclin-dependent kinase 2/cyclin A (Homo sapiens, UniProt P24941); assay: Inhibition of human recombinant CDK2/cyclin A expressed in baculovirus-infected insect Sf21 cells after 10 mins

Chain of Epidermal growth factor receptor (P00533 whole entry): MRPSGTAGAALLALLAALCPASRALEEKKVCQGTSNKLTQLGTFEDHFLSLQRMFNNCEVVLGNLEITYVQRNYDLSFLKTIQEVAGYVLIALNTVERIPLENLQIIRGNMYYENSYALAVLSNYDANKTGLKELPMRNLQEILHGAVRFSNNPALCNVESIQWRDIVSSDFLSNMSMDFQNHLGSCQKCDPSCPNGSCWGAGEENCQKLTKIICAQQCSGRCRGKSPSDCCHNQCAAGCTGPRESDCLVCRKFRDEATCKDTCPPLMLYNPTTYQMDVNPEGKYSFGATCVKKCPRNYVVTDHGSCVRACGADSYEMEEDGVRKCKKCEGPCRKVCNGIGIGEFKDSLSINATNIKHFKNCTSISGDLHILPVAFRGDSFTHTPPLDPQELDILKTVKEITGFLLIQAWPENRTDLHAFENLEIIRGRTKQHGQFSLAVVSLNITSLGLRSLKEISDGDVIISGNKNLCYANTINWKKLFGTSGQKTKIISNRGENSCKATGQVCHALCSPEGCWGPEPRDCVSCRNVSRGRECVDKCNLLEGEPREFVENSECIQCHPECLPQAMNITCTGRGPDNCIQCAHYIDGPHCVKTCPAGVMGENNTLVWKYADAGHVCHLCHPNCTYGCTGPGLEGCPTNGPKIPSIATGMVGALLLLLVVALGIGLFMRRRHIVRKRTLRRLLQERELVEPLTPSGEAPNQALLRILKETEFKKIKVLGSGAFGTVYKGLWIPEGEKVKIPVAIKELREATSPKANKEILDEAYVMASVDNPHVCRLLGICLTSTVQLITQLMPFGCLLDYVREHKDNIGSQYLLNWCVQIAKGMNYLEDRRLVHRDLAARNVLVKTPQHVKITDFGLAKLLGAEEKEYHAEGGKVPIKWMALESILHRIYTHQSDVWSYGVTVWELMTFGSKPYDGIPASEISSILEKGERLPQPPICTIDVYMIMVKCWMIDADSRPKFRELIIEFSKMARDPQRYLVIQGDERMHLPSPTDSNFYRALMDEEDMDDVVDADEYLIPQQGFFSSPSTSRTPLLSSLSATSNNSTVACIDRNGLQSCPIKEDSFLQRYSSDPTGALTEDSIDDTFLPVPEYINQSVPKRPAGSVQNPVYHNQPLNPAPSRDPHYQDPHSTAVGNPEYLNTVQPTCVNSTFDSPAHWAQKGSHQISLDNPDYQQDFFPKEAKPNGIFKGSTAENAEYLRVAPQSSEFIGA

| Compound | GI50 [1] [µM] | IC50 [2] [µM] | GI50 [3] [µM] | IC50 [4] [µM] |
| --- | --- | --- | --- | --- |
| CC1=C(C(=O)Nc2cccc([N+](=O)[O-])c2)C(c2ccc(O)cc2O)NC(Nc2ccc(S(=O)(=O)Nc3ncccn3)cc2)=N1 (centres undefined) | 69.2 | 88.3 | 77.5 | 57.5 |
| CC1=C(C(=O)Nc2cccc([N+](=O)[O-])c2)C(c2ccc(O)cc2O)NC(Nc2ccc(S(=O)(=O)Nc3cc(C)on3)cc2)=N1 (centres undefined) | 2.94 | > 100 | 16.6 | 0.9 |
| CC1=C(C(=O)Nc2cccc([N+](=O)[O-])c2)C(c2ccc(O)cc2O)NC(NN2C(=O)/C(=C\c3cccs3)SC2=S)=N1 (centres undefined) | 2.78 | 80.6 | 4.5 | 0.3 |
| CC1=C(C(=O)Nc2cccc([N+](=O)[O-])c2)C(c2ccc(O)cc2O)NC(NN2C(=O)/C(=C\c3ccccc3)SC2=S)=N1 (centres undefined) | 24.3 | > 100 | 16.6 | 28.2 |
| CC1=C(C(=O)Nc2cccc([N+](=O)[O-])c2)C(c2ccc(O)cc2O)NC(NN2C(=O)/C(=C\c3ccco3)SC2=S)=N1 (centres undefined) | 28.9 | 99.3 | > 100 | 0.4 |
| CC1=C(C(=O)Nc2cccc([N+](=O)[O-])c2)C(c2ccc(O)cc2O)NC(N/N=C/c2cccs2)=N1 (centres undefined) | 19.1 | > 100 | 38.2 | 22.9 |
| Cc1nc(S(=O)(=O)Cc2ccccc2)nc(-c2ccc(O)cc2O)c1C(=O)Nc1cccc([N+](=O)[O-])c1 | 28.9 | > 100 | 10.9 | 0.9 |
| CC1=C(C(=O)Nc2cccc([N+](=O)[O-])c2)C(c2ccc(O)cc2O)NC(N/N=C/c2ccco2)=N1 (centres undefined) | 2.91 | > 100 | 8.89 | 3.8 |
| CC1=C(C(=O)Nc2cccc([N+](=O)[O-])c2)C(c2ccc(O)cc2O)NC(Nc2ccc([N+](=O)[O-])cc2Cl)=N1 (centres undefined) | 3.94 | > 100 | 10.9 | 8.1 |
| CC1=NN(C2=NC(C)=C(C(=O)Nc3cccc([N+](=O)[O-])c3)C(c3ccc(O)cc3O)N2)C(=O)/C1=C/c1ccco1 (centres undefined) | 15.8 | > 100 | > 100 | 10.3 |
| CC1=NN(C2=NC(C)=C(C(=O)Nc3cccc([N+](=O)[O-])c3)C(c3ccc(O)cc3O)N2)C(=O)/C1=C/c1cccs1 (centres undefined) | 37.1 | > 100 | 26.5 | 3.1 |
| COc1cccc2c1C(=O)c1c(O)c3c(c(O)c1C2=O)C[C@@](O)(C(=O)CO)C[C@@H]3O[C@H]1C[C@H](N)[C@H](O)[C@H](C)O1 [DOXORUBICIN] | 0.18 |  | 0.13 |  |
| CC[C@H](CO)Nc1nc(NCc2ccccc2)c2c(n1)N(C(C)C)CN2 [RESCOVITINE] |  |  |  | 0.5 |

Second part, the compound after the results:

| GI50 [1] [µM] | IC50 [2] [µM] | GI50 [3] [µM] | IC50 [4] [µM] | Compound |
| --- | --- | --- | --- | --- |
| 3.94 | 79.8 | 8.99 | 11.5 | CC1=C(C(=O)Nc2cccc([N+](=O)[O-])c2)C(c2ccc(O)cc2O)NC(Nc2ccc(S(=O)(=O)Nc3nc(C)cc(C)n3)cc2)=N1 (centres undefined) |
| 24.3 | 47.9 | 47.7 | > 100 | CC1=C(C(=O)Nc2cccc([N+](=O)[O-])c2)C(c2ccc(O)cc2O)NC(NN)=N1 (centres undefined) |
| 31.9 | 60.9 | 28.2 | 44.9 | CC1=C(C(=O)Nc2ccc(C)cc2)C(c2ccc(O)cc2O)NC(Nc2ccc([N+](=O)[O-])cc2Cl)=N1 (centres undefined) |
| 35.6 | > 100 | > 100 | 46.8 | CC1=C(C(=O)Nc2cccc([N+](=O)[O-])c2)C(c2ccc(O)cc2O)NC(NCc2ccccc2)=N1 (centres undefined) |
| 32 | > 100 | 23.4 | 48.3 | Cc1ccc(NC(=O)c2c(C)nc(S(=O)(=O)Cc3ccccc3)nc2-c2ccc(O)cc2O)cc1 |
| 20.8 | 93.5 | 14.5 | 25.4 | CC1=C(C(=O)Nc2ccc(C)cc2)C(c2ccc(O)cc2O)NC(SCc2ccccc2)=N1 (centres undefined) |
| > 100 | 55.6 | 29 | 24.6 | CC1=C(C(=O)Nc2cccc([N+](=O)[O-])c2)C(c2ccc(O)cc2O)NC(SCc2ccccc2)=N1 (centres undefined) |
| 42.7 | 23.5 | 66.7 | > 100 | CC1=C(C(=O)Nc2ccc(C)cc2)C(c2ccc(O)cc2O)NC(NCc2ccccc2)=N1 (centres undefined) |
